Assay results taken from ChEMBL document CHEMBL5653631, “A Potent and Selective ULK1 Inhibitor Suppresses Autophagy and Sensitizes Cancer Cells to Nutrient Stress” (iScience, 2018).
One block for each compound: values may come before it.

Experiments:
[1] = target: Ephrin type-A receptor 7 (Homo sapiens) (UniProt Q15375); assay: Inhibition of human recombinant EphA7 at 500 nM in presence of ATP by radiometric assay relative to control
[2] = target: T1, Serine/threonine-protein kinase STK11 (Homo sapiens) (UniProt Q15831); assay: Inhibition of human recombinant LKB1 at 500 nM related to control ULK1
T1 sequence (whole entry): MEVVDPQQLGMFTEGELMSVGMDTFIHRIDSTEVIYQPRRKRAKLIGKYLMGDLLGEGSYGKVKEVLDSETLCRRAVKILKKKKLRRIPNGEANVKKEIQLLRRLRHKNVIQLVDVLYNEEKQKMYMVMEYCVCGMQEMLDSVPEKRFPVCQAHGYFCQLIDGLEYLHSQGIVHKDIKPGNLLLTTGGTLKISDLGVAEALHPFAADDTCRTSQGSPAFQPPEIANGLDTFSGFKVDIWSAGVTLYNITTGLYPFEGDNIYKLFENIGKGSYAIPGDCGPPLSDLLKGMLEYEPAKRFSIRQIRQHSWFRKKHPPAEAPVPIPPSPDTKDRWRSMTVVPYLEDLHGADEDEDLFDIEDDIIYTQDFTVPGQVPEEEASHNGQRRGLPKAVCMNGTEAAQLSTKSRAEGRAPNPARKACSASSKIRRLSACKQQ

[3] = target: Tyrosine-protein kinase Yes (Homo sapiens) (UniProt P07947); assay: Inhibition of human recombinant YES at 500 nM in presence of ATP by radiometric assay relative to control
Tyrosine-protein kinase Yes (Homo sapiens), sequence (P07947 2-543 limits assumed): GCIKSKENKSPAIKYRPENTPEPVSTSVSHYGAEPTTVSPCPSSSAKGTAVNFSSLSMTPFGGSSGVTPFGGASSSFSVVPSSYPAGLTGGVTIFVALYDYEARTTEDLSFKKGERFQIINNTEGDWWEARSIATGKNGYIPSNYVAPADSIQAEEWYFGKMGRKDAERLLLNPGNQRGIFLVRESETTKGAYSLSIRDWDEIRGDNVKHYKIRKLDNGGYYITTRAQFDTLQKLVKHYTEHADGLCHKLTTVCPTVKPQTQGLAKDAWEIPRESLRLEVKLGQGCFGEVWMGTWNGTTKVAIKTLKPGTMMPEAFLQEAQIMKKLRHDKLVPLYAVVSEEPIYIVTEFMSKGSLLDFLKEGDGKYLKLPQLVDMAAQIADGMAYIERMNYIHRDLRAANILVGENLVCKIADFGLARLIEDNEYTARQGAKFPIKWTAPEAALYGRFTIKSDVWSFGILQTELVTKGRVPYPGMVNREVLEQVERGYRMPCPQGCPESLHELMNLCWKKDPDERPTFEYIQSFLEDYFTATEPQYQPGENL

[4] = target: T2, Serine/threonine-protein kinase NLK (Homo sapiens) (UniProt Q9UBE8); assay: Inhibition of human recombinant NLK at 500 nM related to control ULK1
T2 sequence (whole entry): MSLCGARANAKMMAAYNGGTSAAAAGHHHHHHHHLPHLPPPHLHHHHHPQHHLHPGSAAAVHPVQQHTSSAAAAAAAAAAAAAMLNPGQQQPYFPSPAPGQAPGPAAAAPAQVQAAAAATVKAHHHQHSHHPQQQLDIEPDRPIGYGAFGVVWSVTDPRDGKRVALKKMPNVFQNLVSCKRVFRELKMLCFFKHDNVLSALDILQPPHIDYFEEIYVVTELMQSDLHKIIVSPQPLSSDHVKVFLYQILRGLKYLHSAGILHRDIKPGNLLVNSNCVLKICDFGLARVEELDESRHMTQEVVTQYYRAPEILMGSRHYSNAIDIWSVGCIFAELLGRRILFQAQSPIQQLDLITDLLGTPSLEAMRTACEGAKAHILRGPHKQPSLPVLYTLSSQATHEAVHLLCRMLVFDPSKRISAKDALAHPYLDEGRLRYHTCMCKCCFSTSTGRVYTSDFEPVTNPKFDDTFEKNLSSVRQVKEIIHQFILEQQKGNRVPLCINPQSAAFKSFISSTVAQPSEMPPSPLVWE

[5] = target: cAMP-dependent protein kinase catalytic subunit alpha (Homo sapiens) (UniProt P17612); assay: Inhibition of human recombinant PKACalpha at 40 nM in presence of ATP by radiometric assay relative to control
[6] = target: Rho-associated protein kinase 1 (Homo sapiens) (UniProt Q13464); assay: Inhibition of human recombinant ROCK1 at 40 nM in presence of ATP by radiometric assay relative to control
Rho-associated protein kinase 1 (Homo sapiens), sequence (Q13464 2-1354 limits assumed): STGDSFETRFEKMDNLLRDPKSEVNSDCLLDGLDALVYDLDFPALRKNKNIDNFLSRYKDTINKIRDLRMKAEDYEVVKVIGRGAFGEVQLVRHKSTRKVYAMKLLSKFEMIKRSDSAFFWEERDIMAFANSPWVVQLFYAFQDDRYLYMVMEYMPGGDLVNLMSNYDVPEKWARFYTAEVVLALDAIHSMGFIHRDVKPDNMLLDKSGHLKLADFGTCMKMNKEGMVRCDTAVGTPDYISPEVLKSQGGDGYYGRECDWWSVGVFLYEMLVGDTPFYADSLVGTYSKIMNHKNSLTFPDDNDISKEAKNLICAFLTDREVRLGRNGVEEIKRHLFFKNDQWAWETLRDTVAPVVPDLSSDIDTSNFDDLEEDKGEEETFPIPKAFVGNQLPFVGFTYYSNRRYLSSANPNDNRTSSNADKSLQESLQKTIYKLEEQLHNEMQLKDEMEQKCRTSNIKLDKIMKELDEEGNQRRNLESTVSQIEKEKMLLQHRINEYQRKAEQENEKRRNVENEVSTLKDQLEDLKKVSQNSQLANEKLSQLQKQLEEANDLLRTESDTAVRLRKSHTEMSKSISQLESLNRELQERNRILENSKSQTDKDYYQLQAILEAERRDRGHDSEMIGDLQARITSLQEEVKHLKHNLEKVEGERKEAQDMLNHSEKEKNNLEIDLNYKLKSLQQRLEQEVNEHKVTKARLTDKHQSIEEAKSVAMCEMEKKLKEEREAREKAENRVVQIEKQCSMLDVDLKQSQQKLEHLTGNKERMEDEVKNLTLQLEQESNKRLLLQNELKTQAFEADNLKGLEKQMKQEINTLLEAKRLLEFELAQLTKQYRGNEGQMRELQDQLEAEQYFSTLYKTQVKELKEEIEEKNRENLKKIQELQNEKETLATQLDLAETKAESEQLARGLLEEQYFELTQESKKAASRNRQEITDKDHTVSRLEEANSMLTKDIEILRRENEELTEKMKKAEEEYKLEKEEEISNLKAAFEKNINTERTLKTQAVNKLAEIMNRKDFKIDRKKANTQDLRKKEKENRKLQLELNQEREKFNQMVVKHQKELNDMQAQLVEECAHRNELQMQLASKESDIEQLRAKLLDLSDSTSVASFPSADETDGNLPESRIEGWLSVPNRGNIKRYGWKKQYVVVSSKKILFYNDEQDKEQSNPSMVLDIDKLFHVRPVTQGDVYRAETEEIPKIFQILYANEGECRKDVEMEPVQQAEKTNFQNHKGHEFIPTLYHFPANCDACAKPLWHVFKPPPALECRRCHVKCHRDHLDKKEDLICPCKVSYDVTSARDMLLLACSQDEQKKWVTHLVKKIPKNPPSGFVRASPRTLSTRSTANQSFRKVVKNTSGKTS

[7] = target: T3, Aurora kinase C (Homo sapiens) (UniProt Q9UQB9); assay: Inhibition of human recombinant AurC at 40 nM related to control ULK1
T3 sequence (whole entry): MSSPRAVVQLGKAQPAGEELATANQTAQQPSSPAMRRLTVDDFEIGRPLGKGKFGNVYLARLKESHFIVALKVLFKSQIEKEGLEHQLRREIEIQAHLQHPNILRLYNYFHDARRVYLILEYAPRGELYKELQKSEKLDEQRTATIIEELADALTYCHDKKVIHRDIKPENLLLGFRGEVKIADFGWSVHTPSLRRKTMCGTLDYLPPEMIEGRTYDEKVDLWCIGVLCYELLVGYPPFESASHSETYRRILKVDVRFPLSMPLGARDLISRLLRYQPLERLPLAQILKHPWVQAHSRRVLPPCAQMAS
How it was run: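 Radiometric activity assays in a panel of 327 human recombinant kinases, each run in duplicate at one inhibitor concentration. Activity remaining is expressed as percent of vehicle control, and percent inhibition is calculated as 100% minus percent activity remaining.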

[8] = target: Tyrosine-protein kinase Fer (Homo sapiens) (UniProt P16591); assay: Inhibition of human recombinant FER at 40 nM related to control ULK1
Tyrosine-protein kinase Fer (Homo sapiens), sequence (P16591 whole entry, looked up): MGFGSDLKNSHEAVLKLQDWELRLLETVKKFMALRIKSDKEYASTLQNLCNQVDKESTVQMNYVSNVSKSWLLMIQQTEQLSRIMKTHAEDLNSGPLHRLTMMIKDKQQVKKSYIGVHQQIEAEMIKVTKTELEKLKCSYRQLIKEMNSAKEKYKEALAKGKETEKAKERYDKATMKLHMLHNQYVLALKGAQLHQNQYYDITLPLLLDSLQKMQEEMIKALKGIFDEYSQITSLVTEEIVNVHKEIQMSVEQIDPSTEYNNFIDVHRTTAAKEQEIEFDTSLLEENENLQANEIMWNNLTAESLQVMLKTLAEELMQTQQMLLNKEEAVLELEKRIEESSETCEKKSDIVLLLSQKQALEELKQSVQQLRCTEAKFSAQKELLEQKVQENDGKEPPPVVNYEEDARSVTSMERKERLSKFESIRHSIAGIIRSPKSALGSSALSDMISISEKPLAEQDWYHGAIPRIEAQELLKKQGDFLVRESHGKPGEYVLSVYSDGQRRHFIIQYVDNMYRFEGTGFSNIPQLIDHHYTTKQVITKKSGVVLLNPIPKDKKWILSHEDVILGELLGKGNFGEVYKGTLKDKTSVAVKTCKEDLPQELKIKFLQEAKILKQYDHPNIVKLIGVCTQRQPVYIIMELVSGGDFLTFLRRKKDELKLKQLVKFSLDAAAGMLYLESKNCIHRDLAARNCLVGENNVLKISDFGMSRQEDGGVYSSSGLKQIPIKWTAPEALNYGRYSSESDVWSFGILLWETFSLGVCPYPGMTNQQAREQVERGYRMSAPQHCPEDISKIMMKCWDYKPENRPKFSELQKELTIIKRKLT

[9] = target: Serine/threonine-protein kinase mTOR (Homo sapiens) (UniProt P42345); assay: Inhibition of human recombinant FRAP at 40 nM related to control ULK1
[10] = target: Serine/threonine-protein kinase ATR (Homo sapiens) (UniProt Q13535); assay: Inhibition of human recombinant ATR at 15 nM related to control ULK1
How it was run: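 Panel of 327 recombinant human kinases, each assayed in vitro by radiometric activity assay in duplicate at a single inhibitor concentration per compound, chosen with reference to its ULK1 inhibition. Activity remaining was expressed as percent of vehicle control, and percent inhibition was calculated as 100 minus percent activity remaining.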

[11] = target: DNA-PK/Ku70/Ku85 (Homo sapiens) (UniProt P78527+P12956+P13010); assay: Inhibition of human recombinant DNAPK at 15 nM related to control ULK1; assay type: protein-complex assay
[12] = target: Mitogen-activated protein kinase 11 (Homo sapiens) (UniProt Q15759); assay: Inhibition of human recombinant p38beta at 15 nM in presence of ATP by radiometric assay relative to control
Mitogen-activated protein kinase 11 (Homo sapiens), sequence (Q15759 whole entry): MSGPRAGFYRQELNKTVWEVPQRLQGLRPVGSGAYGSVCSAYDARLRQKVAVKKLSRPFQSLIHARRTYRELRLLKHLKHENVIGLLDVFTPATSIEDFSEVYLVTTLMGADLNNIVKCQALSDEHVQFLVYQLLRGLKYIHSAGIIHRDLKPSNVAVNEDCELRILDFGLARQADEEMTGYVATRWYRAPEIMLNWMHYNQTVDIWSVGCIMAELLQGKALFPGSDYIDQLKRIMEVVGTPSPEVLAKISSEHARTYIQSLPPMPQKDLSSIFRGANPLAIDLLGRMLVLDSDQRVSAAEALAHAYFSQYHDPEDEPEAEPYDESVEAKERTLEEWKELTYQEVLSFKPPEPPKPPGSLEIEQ

Ephrin type-A receptor 7 (Homo sapiens), sequence (Q15375 28-998 limits assumed): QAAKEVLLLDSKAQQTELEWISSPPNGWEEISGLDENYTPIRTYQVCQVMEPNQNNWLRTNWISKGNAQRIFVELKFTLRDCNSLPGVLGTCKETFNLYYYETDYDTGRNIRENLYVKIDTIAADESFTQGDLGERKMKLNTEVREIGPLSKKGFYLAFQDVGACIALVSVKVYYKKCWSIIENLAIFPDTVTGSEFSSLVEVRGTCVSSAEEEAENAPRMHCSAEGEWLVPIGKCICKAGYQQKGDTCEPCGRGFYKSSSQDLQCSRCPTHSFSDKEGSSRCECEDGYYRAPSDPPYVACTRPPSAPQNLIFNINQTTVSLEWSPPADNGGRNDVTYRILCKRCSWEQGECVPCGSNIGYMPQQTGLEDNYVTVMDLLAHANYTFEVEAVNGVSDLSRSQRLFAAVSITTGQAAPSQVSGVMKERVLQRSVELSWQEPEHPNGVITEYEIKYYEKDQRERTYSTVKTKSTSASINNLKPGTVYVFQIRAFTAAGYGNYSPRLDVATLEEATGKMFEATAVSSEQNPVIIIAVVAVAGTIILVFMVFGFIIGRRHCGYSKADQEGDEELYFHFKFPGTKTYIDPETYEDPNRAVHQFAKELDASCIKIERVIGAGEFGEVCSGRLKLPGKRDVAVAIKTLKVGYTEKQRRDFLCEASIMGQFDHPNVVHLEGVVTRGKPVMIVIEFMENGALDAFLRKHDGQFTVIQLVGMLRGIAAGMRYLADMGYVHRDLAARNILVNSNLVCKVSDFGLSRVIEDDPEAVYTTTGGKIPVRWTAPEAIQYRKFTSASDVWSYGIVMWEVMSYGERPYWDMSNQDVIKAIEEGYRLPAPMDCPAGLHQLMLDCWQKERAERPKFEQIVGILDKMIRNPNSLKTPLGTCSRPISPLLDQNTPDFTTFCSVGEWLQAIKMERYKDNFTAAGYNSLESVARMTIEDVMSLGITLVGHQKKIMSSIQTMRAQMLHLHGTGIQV

inhibition [1]: 0% | fold change (FC) [2]: 0.16 | inhibition [3]: 66% | fold change (FC) [4]: 0.05
Structure (SMILES): CNC(=O)c1ccccc1Oc1nc(Nc2cc(OC)c(OC)c(OC)c2)ncc1Br

inhibition [5]: 0% | inhibition [6]: 0% | fold change (FC) [7]: 0 | fold change (FC) [8]: 0 | fold change (FC) [9]: 0
Structure (SMILES): O=C(N[C@@H](C1CC1)C(F)(F)F)c1cc(-c2cnn3cc(-c4ccc(F)cc4)cnc23)cs1

fold change (FC) [10]: 0.05 | fold change (FC) [11]: 0 | inhibition [12]: 1%
Structure (SMILES): CC(C)[C@H](NC(=O)c1cc(-c2cnn3cc(-c4ccc(OCCN5CCCCC5)cc4)cnc23)cs1)C(F)(F)F
